Assay results published in ChEMBL document CHEMBL3751829, “Synthesis and biological evaluation of 3-tetrazolo steroidal analogs: Novel class of 5α-reductase inhibitors” (Bioorg Med Chem, 2016).

Experiments:
Rattus norvegicus [1] = assay: Decrease in ventral prostate organ weight in male wistar rat at 5ml/kg, po qd measured on 15th day after 24 hrs of last dose; format: functional, Prostate gland; parameters: scale not given: the % may be the effect or the level left
Rattus norvegicus [2] = assay: Effect on organ weight in male wistar rat assessed as seminal vesicles tissue weight per 100g at 5ml/kg, po qd measured on 15th day after 24 hrs of last dose (Rvb=175.439+/-12.833 mg/100g); format: ADME, organism-based; conditions: in vivo
Rattus norvegicus [3] = assay: Decrease in epididymis organ weight in male wistar rat at 5ml/kg, po qd measured on 15th day after 24 hrs of last dose; format: functional; parameters: scale not given: the % may be the effect or the level left
Rattus norvegicus [4] = assay: Decrease in dorsal prostate organ weight in male wistar rat at 5ml/kg, po qd measured on 15th day after 24 hrs of last dose; format: functional, Prostate gland; parameters: scale not given: the % may be the effect or the level left
Rattus norvegicus [5] = assay: Decrease in vas deferens organ weight in male wistar rat at 5ml/kg, po qd measured on 15th day after 24 hrs of last dose; format: functional; parameters: scale not given: the % may be the effect or the level left
[6] = target: T1, 3-oxo-5-alpha-steroid 4-dehydrogenase 1 (Homo sapiens) (UniProt P18405); assay: Inhibition of human 5alpha-1 reductase expressed in HEK293 cells assessed as suppression of conversion of [3]androstenedione at 2 uM incubated for 30 mins by radioactivity-based HPLC analysis; format: cell-based
T1 sequence (whole entry): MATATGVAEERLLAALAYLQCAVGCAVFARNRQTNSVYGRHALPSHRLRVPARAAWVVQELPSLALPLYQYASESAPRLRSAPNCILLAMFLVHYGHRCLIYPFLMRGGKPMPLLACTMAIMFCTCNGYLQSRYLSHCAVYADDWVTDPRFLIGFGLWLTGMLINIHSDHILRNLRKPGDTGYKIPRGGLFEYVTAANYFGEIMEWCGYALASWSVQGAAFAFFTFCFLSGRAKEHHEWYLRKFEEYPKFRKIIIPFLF
How it was run: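 Lysates of stably transfected HEK293 cells (80% confluent cells sonicated in 300 mM saccharose, 5 mM Tris–HCl, 0.1 mM EDTA). Master mix: Tris buffer, androstenedione (500 nM solution) plus tracer [3H]androstenedione, NADP/glucose/glucose-6-P-dehydrogenase regenerating system; compound added in 2% DMSO. Cell suspension mixed 1:1 with master mix, 37 °C for 30 min. Stopped with ether; steroids extracted, dried, taken up in methanol, radio-HPLC.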

[7] = target: T1, 3-oxo-5-alpha-steroid 4-dehydrogenase 1 (Homo sapiens); assay: Inhibition of human 5alpha-1 reductase expressed in HEK293 cells assessed as suppression of conversion of [3]androstenedione at 10 uM incubated for 30 mins by radioactivity-based HPLC analysis; format: cell-based
How it was run: (§1)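 Stably transfected HEK293 lines expressing 5AR-1 (HEK-I) or 5AR-2 (HEK-II) were sonicated in saccharose/Tris/EDTA buffer. The suspension was incubated at 37 °C for 30 min with 500 nM androstenedione solution plus [3H]androstenedione and an NADP/glucose/G6PDH regenerating system. Test compounds were added in 2% DMSO. The reaction was stopped with ether; steroids were extracted and analysed by radio-HPLC.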

[8] = target: T2, 3-oxo-5-alpha-steroid 4-dehydrogenase 2 (Homo sapiens) (UniProt P31213); assay: Inhibition of human 5alpha-2 reductase expressed in HEK293 cells assessed as suppression of conversion of [3]androstenedione at 2 uM incubated for 30 mins by radioactivity-based HPLC analysis; format: cell-based; how it was run: as §1
T2 sequence (whole entry): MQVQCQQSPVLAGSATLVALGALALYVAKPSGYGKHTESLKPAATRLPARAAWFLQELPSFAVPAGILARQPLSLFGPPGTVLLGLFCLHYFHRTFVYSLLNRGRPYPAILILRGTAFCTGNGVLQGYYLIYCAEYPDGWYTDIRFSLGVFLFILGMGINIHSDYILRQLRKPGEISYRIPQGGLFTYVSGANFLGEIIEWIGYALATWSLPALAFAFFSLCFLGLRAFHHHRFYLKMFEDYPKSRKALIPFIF

[9] = target: T2, 3-oxo-5-alpha-steroid 4-dehydrogenase 2 (Homo sapiens); assay: Inhibition of human 5alpha-2 reductase expressed in HEK293 cells assessed as suppression of conversion of [3]androstenedione at 10 uM incubated for 30 mins by radioactivity-based HPLC analysis; format: cell-based; how it was run: as §1
Rattus norvegicus [10] = assay: Effect on organ weight in male wistar rat assessed as liver tissue weight per 100g at 5ml/kg, po qd measured on 15th day after 24 hrs of last dose (Rvb=2.994+/- 0.254 g/100g); format: ADME, organism-based; conditions: in vivo
Rattus norvegicus [11] = assay: Effect on organ weight in male wistar rat assessed as vas deferens tissue weight per 100g at 5ml/kg, po qd measured on 15th day after 24 hrs of last dose (Rvb=67.613+/-3.248 mg/100g); format: functional
Rattus norvegicus [12] = assay: Effect on organ weight in male wistar rat assessed as adrenal tissue weight per 100g at 5ml/kg, po qd measured on 15th day after 24 hrs of last dose (Rvb=14.762 +/-0.600 mg/100g); format: ADME, organism-based; conditions: in vivo
Rattus norvegicus [13] = assay: Increase in body weight gain in male wistar rat at 5ml/kg, po qd measured on 15th day after 24 hrs of last dose (Rvb=9.412+/-1.632g%); format: ADME, organism-based; conditions: in vivo
Rattus norvegicus [14] = assay: Toxicity in male wistar rat assessed induction of mortality at 5ml/kg, po qd measured on 15th day after 24 hrs of last dose; format: organism-based; conditions: in vivo
How it was run: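 Mature male Wistar rats, groups of 5, standard diet. Compounds suspended in 0.50% CMC sodium given orally at 5 ml/kg once daily for 14 days; controls received vehicle only. Animals weighed and killed under ether on day 15, 24 h after last dose.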

Rattus norvegicus [15] = assay: Effect on organ weight in male wistar rat assessed as ventral prostate tissue weight per 100g at 5ml/kg, po qd measured on 15th day after 24 hrs of last dose (Rvb=59.494+/- 4.733 mg/100g); format: functional, Prostate gland
Rattus norvegicus [16] = assay: Effect on organ weight in male wistar rat assessed as epididymis tissue weight per 100g at 5ml/kg, po qd measured on 15th day after 24 hrs of last dose (Rvb=187.356+/- 5.961 mg/100g); format: functional
Rattus norvegicus [17] = assay: Effect on organ weight in male wistar rat assessed testis tissue weight per 100g at 5ml/kg, po qd measured on 15th day after 24 hrs of last dose (Rvb=1054.099+/- 55.648 mg/100g); format: ADME, organism-based; conditions: in vivo
Rattus norvegicus [18] = assay: Effect on organ weight in male wistar rat assessed as dorsal prostate tissue weight per 100g at 5ml/kg, po qd measured on 15th day after 24 hrs of last dose (Rvb=50.325+/-7.519 mg/100g); format: functional, Prostate gland
[19] = Cytotoxicity against human DU145 cells by rapid colorimetric assay; format: functional, cell-based, DU-145
How it was run: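 Antiproliferative test on DU-145 cells using the Mosmann method. Seven concentrations were tested in culture medium.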

[20] = target: T3, 3-oxo-5-alpha-steroid 4-dehydrogenase 2 (Homo sapiens, UniProt P31213); assay: Inhibition of human 5alpha-2 reductase expressed in HEK293 cells assessed as suppression of conversion of [3]androstenedione incubated for 30 mins by radioactivity-based HPLC analysis; format: cell-based; how it was run: as §1
T3 sequence (P31213 whole entry): T2 sequence (whole entry)

[21] = Homo sapiens, DU-145, read-out: IC50

SMILES | Activity (Rattus norvegicus [1]) [%] | Activity (Rattus norvegicus [2]) [mg] | Activity (Rattus norvegicus [3]) [%] | Activity (Rattus norvegicus [4]) [%] | Activity (Rattus norvegicus [5]) [%] | inhibition [7] [%] | inhibition [8] [%] | inhibition [9] [%] | Activity (Rattus norvegicus [10]) [g] | Activity (Rattus norvegicus [11]) [mg] | Activity (Rattus norvegicus [12]) [mg] | Activity (Rattus norvegicus [13]) [g%] | Activity (Rattus norvegicus [14]) | Activity (Rattus norvegicus [15]) [mg] | Activity (Rattus norvegicus [16]) [mg] | Activity (Rattus norvegicus [17]) [mg] | Activity (Rattus norvegicus [18]) [mg] | IC50 [19, 21] [µM] | IC50 [20] [µM] | IC50 ([19]; du-145) | also measured
C[C@]12CC[C@H]3[C@@H](CC=C4C=C(c5nnn[nH]5)CC[C@@H]43)[C@@H]1CCC2=O | 5.66 | 188.757 | 3.44 | 7.21 | 12.4 | 79.7 | 60.6 | 79.7 | 3.457 | 59.232 | 19.76 | 21.51 | Non-toxic | 56.124 | 180.908 | 1350.787 | 46.695 | 536 |  |  | inhibition [6]: 36.2%
CN1C(=O)CC[C@H]2[C@@H]3CC=C4C=C(c5nnn[nH]5)CC[C@]4(C)[C@H]3CC[C@@]21C | 29.94 | 199.778 | 9.03 | 11.39 | 11.56 | 6.4 | 84.3 | 91.2 | 3.328 | 59.796 | 16.362 | 15.456 | Non-toxic | 41.684 | 170.447 | 1233.129 | 44.593 | 389 | 0.274 |  | 
CC(=O)n1nnnc1C1=CC2=CC[C@@H]3[C@H](CC[C@]4(C)NC(=O)CC[C@@H]34)[C@@]2(C)CC1 |  |  |  |  |  |  |  |  |  |  |  |  |  |  |  |  |  |  |  | ND(Unstable) | 
C[C@]12CCC(c3nnn[nH]3)=CC1=CC[C@@H]1[C@@H]2CC[C@@]2(C)[C@H]1CCC(=O)N2CCc1nnn[nH]1 |  |  |  |  |  |  |  |  |  |  |  |  |  |  |  |  |  |  |  | ND(Unstable) | 
C=CCN1C(=O)CC[C@H]2[C@@H]3CC=C4C=C(c5nnn[nH]5)CC[C@]4(C)[C@H]3CC[C@@]21C | 33.61 | 141.816 | 9.3 | 16.94 | 37.07 | 31.7 | 94.7 | 100 | 3.548 | 42.548 | 24.261 | 19.229 | Non-toxic | 39.499 | 169.924 | 1318.403 | 41.802 | 496 | 0.157 |  | 
CCN1C(=O)CC[C@H]2[C@@H]3CC=C4C=C(c5nnn[nH]5)CC[C@]4(C)[C@H]3CC[C@@]21C |  |  |  |  |  |  |  |  |  |  |  |  |  |  |  |  |  |  |  | ND(Unstable) | 
